# ARFGAP1 inhibitor: inhibitors of rat ARFGAP1 GAP activity, primary screen, biochemical, fluorescence polarization, GDP tracer. ADP-ribosylation factor GTPase-activating protein 1 (Rattus norvegicus), Q62848. Arfgap1-stimulated ARF1 GTP hydrolysis, GDP FP detection. inhibition, % at 16.5 µM. actives 0.26% (n = 360,000);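 active = inhibition above a per-plate limit, mean inhibition of low control wells plus 3 SD, cut at about 25% in these data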;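 also: 0% = DMSO wells with enzyme and 100% = wells lacking Arfgap1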
# Target sequence (Q62848 1-136 limits assumed): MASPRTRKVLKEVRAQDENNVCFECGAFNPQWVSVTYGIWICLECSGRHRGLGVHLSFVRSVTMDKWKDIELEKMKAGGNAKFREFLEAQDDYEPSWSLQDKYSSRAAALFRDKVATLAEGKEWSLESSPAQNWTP
#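 material = rat Arfgap1 catalytic domain, aa 1-136 | also added = human ARF1(Δ1-17)-GTP substrate | compound dosing = one concentration, 16.5 µM, DMSO 1.26% | times = GTP hydrolysis reaction 2 h at 25 °C | measured by = FP, GDP Alexa 633 tracer displaced from anti-GDP antibody, 620/688 nm | evaluation = percent inhibition of Arfgap1-stimulated GTP hydrolysis | replication = single well per compound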
# SKKanGAS inh: S. pyogenes SKKanGAS growth inhibitors in kanamycin, primary screen, streptokinase expression inhibitor project, SKKanGAS strain, BacTiter-Glo luminescence; 6 h; inhibition, % at 7.5 µM; actives 1.3% (n = 300,000);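 active = mean replicate score, as percent of positive control median, at least 50; inconclusive = mean below 50 but one replicate at or above 50; inactive = mean and every replicate below 50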;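 also: strain carries kanamycin resistance gene driven by streptokinase promoter and grows in 40 µg/ml kanamycin; loss of luminescence reflects streptokinase promoter inhibition or plain growth inhibition; 0% = median of DMSO wells and 100% = positive control at its reference dose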
# HGIII-sPLA2 inh: human group III sPLA2 inhibitors, primary screen, biochemical, QFRET, BODIPY PC-A2 liposome substrate. Group 3 secretory phospholipase A2 (Homo sapiens), Q9NZ20. QFRET BODIPY PC-A2 liposome hydrolysis, fluorescence. inhibition, % at 12.2 µM. actives 0.56% (n = 370,000);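 active = inhibition above mean plus 3 SD of compounds lying within the high and low control bounds, cut at about 19% in these data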;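 also: 0% = median of test compound wells and 100% = no enzyme DMSO wells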
# Calb FLC: C. albicans growth inhibition with fluconazole, primary screen, CaCi-2 strain, Alamar Blue fluorescence; C. albicans CaCi-2 + fluconazole, 48 h; growth inhibition, % (concentration not given with the values); actives 0.57% (n = 300,000); AID 1979, 2009;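 active = growth inhibition above about 58% in most replicates, limit read from the data, passing the limit was not always enough; inconclusive = exactly half the replicates above a set limit; inactive = most replicates below a set limit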;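 also: all wells also contain fluconazole at 8 µg/ml as a sub-toxic cotreatment; 0% = median of DMSO wells and 100% = median of geldanamycin control wells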
# ASAP1 inh: inhibitors of human ASAP1 ArfGAP activity, primary screen, biochemical, fluorescence polarization | Arf-GAP with SH3 domain, ANK repeat and PH domain-containing protein 1 (Homo sapiens), … | ASAP1-stimulated ARF1 GTP hydrolysis, GDP FP detection | inhibition, % at 16.5 µM | actives 0.19% (n = 360,000) | AID 624377, 2012; in the data active = inhibition above about 25%;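 also: 0% = vehicle with enzyme and substrate and 100% = no enzyme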
# ARFGAP1 inh conf: ARFGAP1 inhibitor hit confirmation, biochemical, fluorescence polarization, triplicate. shares compounds with ARFGAP1 inhibitor. ARFGAP1-stimulated ARF1 GTP hydrolysis, GDP tracer FP. inhibition, % at 16.5 µM. actives 30% (n = 890). AID 651608, 2012;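 active = average inhibition over triplicates above the hit cutoff set in the earlier primary screen, cut at about 25% in these data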;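 also: 0% = Arfgap1 plus ARF1-GTP with DMSO and 100% = wells lacking Arfgap1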
# Target sequence (Q62848 whole entry, looked up): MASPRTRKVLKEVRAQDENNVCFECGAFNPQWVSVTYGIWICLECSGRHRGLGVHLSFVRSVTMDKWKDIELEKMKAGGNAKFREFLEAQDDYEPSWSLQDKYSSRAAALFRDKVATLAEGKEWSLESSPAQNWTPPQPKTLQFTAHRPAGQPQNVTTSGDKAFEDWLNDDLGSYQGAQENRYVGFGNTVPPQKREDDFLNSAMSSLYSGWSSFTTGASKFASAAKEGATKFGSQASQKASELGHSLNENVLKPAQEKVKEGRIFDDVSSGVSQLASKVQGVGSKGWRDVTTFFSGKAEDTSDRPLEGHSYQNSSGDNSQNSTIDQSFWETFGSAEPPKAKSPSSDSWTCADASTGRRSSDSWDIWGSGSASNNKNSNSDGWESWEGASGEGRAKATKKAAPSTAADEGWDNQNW
# Numbers without * were called inactive; ? = inconclusive; nt = no result shown. Most compounds without a hit are left out; they make up all but 2.3% or so of the library.
SMILES,ARFGAP1 inhibitor,SKKanGAS inh,HGIII-sPLA2 inh,Calb FLC,ASAP1 inh,ARFGAP1 inh conf
FC(F)(F)c1cccc(NC(=S)Nc2ccc(Cl)cc2Cl)c1,-5.3,?,2.0,1.6,7.3,nt
O=C(NCc1cccnc1)c1ccc(COc2ccc(Cl)cc2)cc1,27.6*,-6.4,-3.7,15.7,18.0,1.3
COc1cccc(-c2cc3nc(C)c(C)c(N4CCN(Cc5ccco5)CC4)n3n2)c1,nt,nt,-8.8,nt,nt,nt
CCc1c(C)c(C#N)c2nc3ccccc3n2c1NCCN(C)C,2.0,1.3,-4.5,43.1,14.9,nt
COc1ccc(N2CCN(CCNS(=O)(=O)c3ccc(Br)s3)CC2)cc1,nt,nt,0.3,nt,nt,nt
Cc1ccc(C)c(NC(=O)C2CCCN2S(=O)(=O)c2cccnc2)c1 (stereo unspecified),nt,nt,-0.8,nt,nt,nt
Cc1ccc2nc(SCC(=O)Nc3cccc(F)c3)nc(=O)n2c1,54.4*,24.2,10.7,-5.9,31.8*,47.3*
COc1ccccc1NC(=O)CSc1nc(=O)n2cc(C)ccc2n1,31.2*,1.1,-0.5,3.3,0.3,22.7
N/C(=N\C(=O)OCc1ccccc1)N(Cc1ccccc1)C(C#CC1=CCCCC1)Cc1ccccc1 (stereo unspecified),nt,nt,8.0,nt,nt,nt
Cc1ccnc(Nc2ccc(CCO)cc2)n1,27.1*,nt,6.5,nt,-6.3,3.0
Cc1cccc(-c2n[nH]nc2C2=CC(=O)CC(C)(C)C2)c1,42.3*,nt,-3.5,nt,-1.6,-3.2
O=[N+]([O-])c1ccc(NS(=O)(=O)c2ccc(Cl)c(Cl)c2)cc1,-0.5,nt,-37.5,nt,2.8,nt
COc1ccc(-n2nc(C)cc2Nc2ccccc2C(=O)O)cc1,24.8*,0.7,2.5,2.9,-5.9,0.3
O=C(c1ccncc1)N1CCN(S(=O)(=O)c2cccc(Cl)c2)CC1,26.7*,-3.4,2.1,-0.2,-7.1,0.3
O=S(=O)(Nc1ccc(C(O)(C(F)(F)F)C(F)(F)F)cc1)c1cccs1,nt,nt,-36.6,nt,nt,nt
COc1ccc(NC(=O)c2cc(-c3ccccc3O)n[nH]2)cc1Cl,27.0*,1.3,-6.4,7.1,6.8,7.2
Cc1ccc(N2C(=O)CC(Sc3nc(C)cc(C)n3)C2=O)cc1 (stereo unspecified),24.9*,-3.8,-1.4,8.4,-12.5,1.0
CN1C(=O)N(C)c2cccc3cccc1c23,8.5,-14.8,1.8,10.3,1.8,nt
COc1ccc(S[C@]2(C(=O)N3CCN(c4ncccn4)CC3)CC(=O)N(c3ccc4ccccc4c3)[C@@H]2c2ccc(OC)cc2)cc1,nt,nt,-1.2,nt,nt,nt
Cc1cc(=O)n(-c2ccc(C(=O)O)cc2)[nH]1,27.9*,0.8,2.6,-2.5,4.9,-1.4
Oc1ccc(C=NNc2nc3ccccc3s2)c(O)c1,30.1*,nt,-32.4,nt,-3.3,11.2
Cc1nc2c3cnn(-c4ccccc4)c3ncn2n1,0.3,19.5,-3.3,19.6,1.7,nt
Cc1ccc(NC(=S)NCc2ccc3[nH]c4c(c3c2)CCCC4)cc1,-0.2,7.4,-2.9,-9.2,4.4,nt
COc1ccc(-n2c(SCC(=O)O)nc3sc4c(c3c2=O)CCCC4)cc1,35.2*,17.8,-1.6,-0.2,20.5,51.6*
CCOC(=O)C1=C(C)N(C)C(=S)NC1c1cccc(Cl)c1Cl (stereo unspecified),-0.3,-16.8,12.7,-14.1,2.1,nt
SMILES,ARFGAP1 inhibitor,SKKanGAS inh,HGIII-sPLA2 inh,Calb FLC,ASAP1 inh,ARFGAP1 inh conf
CC1=NN(C(N)=S)C(=O)C1N=Nc1ccc(S(N)(=O)=O)cc1 (stereo unspecified),-5.5,0.3,15.8,-3.6,9.5,nt
CCn1c(CSc2nc3ccccc3s2)nnc1SCC(=O)c1ccc(O)c(O)c1,31.5*,0.3,4.7,104.7*,-8.2,-0.9
CC(C)CCN(CCC(C)C)C/C(O)=C(\C#N)c1nc(-c2ccccc2)cs1,1.4,8.4,4.1,6.6,3.5,nt
CC(C)CN(C(=O)C1CC1)c1c(N)n(Cc2ccccc2)c(=O)[nH]c1=O,-7.8,1.4,5.6,-12.2,-10.4,nt
O=C(NCc1ccccc1Cl)c1ccc(NC2=NC3CS(=O)(=O)CC3S2)cc1 (stereo unspecified),26.8*,-2.2,5.8,-4.6,9.4,-0.2
O=C(NCc1ccco1)c1ccc(NC(=O)C2COc3ccccc3O2)cc1 (stereo unspecified),28.8*,-5.4,-3.3,38.1,10.1,6.4
Oc1oc(-c2ccccc2)nc1/C=N/c1ccccn1,-4.9,3.7,2.6,1.7,0.8,nt
Cc1ccc(CSc2ncnc3ccccc23)cc1,24.8*,30.0,10.3,12.2,1.3,-1.9
O=C(NCc1ccccc1C(F)(F)F)C1CC(c2ccc(C(F)(F)F)cc2)=NO1 (stereo unspecified),28.1*,1.3,-0.5,-0.6,-4.4,6.9
COC1=C[C@H](C(=O)NC2CCN(Cc3ccccc3)CC2)C(C)C(c2ccccc2)CC1=O (stereo partly specified),nt,nt,-3.4,nt,nt,nt
Cc1ccc(NC(=O)CSc2nc(=O)n3cc(C)ccc3n2)c(C)c1,-0.2,4.4,19.0,4.1,6.0,nt
Cc1nnc2ccc(-c3cccc(NC(=O)c4ccc(Cl)nc4)c3)nn12,26.7*,-6.9,-3.9,4.1,9.3,1.6
c1ccc(-c2c[nH]c3ccc(OCc4ccc5ccccc5n4)c(-c4ccccc4)c23)cc1,nt,nt,2.6,nt,nt,nt
CC1(C)CC(=O)C=C(NCCN2CCN(C(=O)Nc3ccc(Cl)cc3)CC2)C1,32.8*,6.2,-13.9,?,-12.7,-1.5
Cc1ccc(NC(=O)CSc2nnc(CNC(=O)C34CC5CC(CC(C5)C3)C4)n2-c2ccc(F)cc2)cc1,28.6*,13.8,-8.3,14.7,-2.2,4.1
COc1ccc(N(C)C(=O)Nc2ccc3nsnc3c2)cc1,-4.3,-2.5,0.5,-9.9,8.2,nt
O=C(O)CSc1nc2sc3c(c2c(=O)n1-c1ccccc1)CCC3,4.1,0.3,2.4,4.9,5.6,nt
CCCCC[C@H](C)N1C[C@H](COCc2ccccc2)Oc2cc(N3CCC[C@H]3COC)ccc2S1(=O)=O,4.2,nt,-5.1,nt,8.1,nt
COc1ccc(S(=O)(=O)N2CCN(C(=S)NCCc3ccccc3)CC2)cc1,8.7,-0.1,-5.2,-1.8,12.6,nt
Cc1ccccc1NC(=O)CN1C(=O)S/C(=C\c2cccn2-c2cccc(C(=O)O)c2)C1=O,-2.9,3.4,0.6,-2.4,0.8,nt
Cc1cccc(C)c1NC(=O)C(CCc1ccccc1)N1CCN(CCN(C)C)CC1 (stereo unspecified),-5.7,nt,0.8,nt,-5.2,nt

# High-throughput results (PubChem)
